1 molecule from ChEMBL document CHEMBL4680373, “Evaluation of 5-(Trifluoromethyl)-1,2,4-oxadiazole-Based Class IIa HDAC Inhibitors for Huntington's Disease” (ACS Med Chem Lett, 2021) can be followed below.

SMILES strings stand for the structures. Values after ≈ are worked out from the molar mass of the structure shown.

One data set is filed under the species Homo sapiens. The data set can be described thus: Inhibition of sodium channel (unknown origin) at 10 uM. Put shortly:
(§1)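 Broad selectivity panel of binding, cellular, functional and enzymatic assays run by a contract lab. Each test was done at a single 10 μM concentration and reported as percent inhibition.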

Data set [1] deals with Muscarinic acetylcholine receptor M4 (Homo sapiens, UniProt P08173). The data set can be described thus: Displacement of [3H]4-DAMP from human recombinant M4 receptor incubated for 1 hr by radiometric scintillation counting analysis.
Sequence of Muscarinic acetylcholine receptor M4 (P08173 whole entry): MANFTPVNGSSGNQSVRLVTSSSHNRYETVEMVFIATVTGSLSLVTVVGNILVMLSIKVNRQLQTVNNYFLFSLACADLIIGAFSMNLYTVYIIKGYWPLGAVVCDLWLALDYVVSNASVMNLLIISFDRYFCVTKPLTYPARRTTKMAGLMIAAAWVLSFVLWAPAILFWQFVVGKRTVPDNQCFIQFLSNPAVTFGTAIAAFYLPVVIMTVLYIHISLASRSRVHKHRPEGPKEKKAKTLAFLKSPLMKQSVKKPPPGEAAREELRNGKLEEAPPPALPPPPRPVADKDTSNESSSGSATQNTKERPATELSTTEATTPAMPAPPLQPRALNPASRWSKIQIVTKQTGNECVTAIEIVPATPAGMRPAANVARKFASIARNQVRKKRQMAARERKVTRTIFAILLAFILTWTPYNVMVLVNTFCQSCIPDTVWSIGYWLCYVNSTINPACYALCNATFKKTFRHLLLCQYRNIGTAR
In data set [2] the target is T1, Histone deacetylase 4 (Homo sapiens, UniProt P56524). The data set is described as follows: Inhibition of human recombinant HDAC4 at 10 uM incubated for 30 mins by fluorometry. In short, it runs like this: as §1
T1 sequence (P56524 whole entry): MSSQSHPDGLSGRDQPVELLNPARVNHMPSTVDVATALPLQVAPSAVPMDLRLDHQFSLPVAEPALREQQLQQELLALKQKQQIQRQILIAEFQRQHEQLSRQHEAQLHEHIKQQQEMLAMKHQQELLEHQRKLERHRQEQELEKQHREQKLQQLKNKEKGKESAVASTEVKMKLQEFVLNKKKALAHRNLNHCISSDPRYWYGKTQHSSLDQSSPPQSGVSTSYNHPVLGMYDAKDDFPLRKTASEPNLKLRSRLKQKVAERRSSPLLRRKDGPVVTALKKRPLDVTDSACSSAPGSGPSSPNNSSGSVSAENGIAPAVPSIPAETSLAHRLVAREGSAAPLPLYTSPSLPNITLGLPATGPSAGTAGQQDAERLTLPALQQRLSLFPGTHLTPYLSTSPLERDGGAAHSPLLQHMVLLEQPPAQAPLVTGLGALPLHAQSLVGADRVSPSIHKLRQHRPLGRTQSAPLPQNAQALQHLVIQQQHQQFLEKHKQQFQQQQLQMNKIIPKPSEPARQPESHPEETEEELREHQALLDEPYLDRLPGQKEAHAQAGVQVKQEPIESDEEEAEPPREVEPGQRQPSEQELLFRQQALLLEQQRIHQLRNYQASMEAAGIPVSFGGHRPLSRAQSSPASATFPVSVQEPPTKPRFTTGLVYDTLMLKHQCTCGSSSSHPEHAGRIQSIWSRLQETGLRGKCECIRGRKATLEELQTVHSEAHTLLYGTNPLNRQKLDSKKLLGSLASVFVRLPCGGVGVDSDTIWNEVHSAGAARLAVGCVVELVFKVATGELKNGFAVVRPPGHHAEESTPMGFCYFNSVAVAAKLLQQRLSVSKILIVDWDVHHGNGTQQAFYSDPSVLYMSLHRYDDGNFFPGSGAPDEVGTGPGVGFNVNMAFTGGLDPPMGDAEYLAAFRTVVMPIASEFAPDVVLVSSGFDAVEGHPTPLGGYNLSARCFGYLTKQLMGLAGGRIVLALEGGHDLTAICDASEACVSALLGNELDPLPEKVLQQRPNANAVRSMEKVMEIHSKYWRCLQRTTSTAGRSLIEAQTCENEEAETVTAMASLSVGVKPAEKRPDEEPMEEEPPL
A short description of data set [3]: Toxicity in CBAxC57BL/6J mouse assessed as effect on stereotypy at 10 to 100 mg/kg, po bid for 14.5 days. Format: organism-based. As to conditions: in vivo, 348 h, dose 10-100 mg/kg, time 14.5 day; call rule not given here. Put shortly:
(§2)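 R6/2 HD mice and wild-type littermates, male and female, were dosed orally b.i.d. at 10, 30 or 100 mg/kg or with vehicle for 14.5 days. Vehicle was 10% (w/v) hydroxypropyl-β-cyclodextrin in 50 mM citrate buffer. Body weight, body temperature, passive observations and active manipulation scores were recorded. Blood and brain were collected 2 h after the final dose.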

Data set [4] in a line: Toxicity in CBAxC57BL/6J mouse assessed as effect on shallow respiration at 10 to 100 mg/kg, po bid for 14.5 days. Format: organism-based. As to conditions: in vivo, 348 h, dose 10-100 mg/kg, time 14.5 day. Put shortly:
as §2

For data set [5], the target named is Class 1 histone deacetylase (Homo sapiens, UniProt Q13547+O15379+Q92769+Q9BY41). The data set is described as follows: Inhibition of Class 1 HDAC in human HEK293 cells using H4K12 as substrate by fluorogenic assay. The data set is classed as cell-based.
A short description of data set [6]: In vivo inhibition of Class 1 HDAC in CBAxC57BL/6J mouse brain assessed as increase in H4K12 acetylation at 30 to 100 mg/kg, po bid for 14.5 days by dot blot technique. As to conditions: 348 h, dose 30-100 mg/kg, time 14.5 day. Format: organism-based. Put shortly: (§3)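 R6/2 and wild-type littermate mice of both sexes were dosed orally b.i.d. for 14.5 days with 10, 30 or 100 mg/kg or vehicle (10% w/v hydroxypropyl-β-cyclodextrin in 50 mM citrate buffer). Half-brains were collected 2 h after the last dose. Dot blots measured global and H4K12 acetylation; Western blots measured H3, H4 and tubulin acetylation. Genotypes were pooled.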

The target in another data set is Histone deacetylase 1 (Homo sapiens, UniProt Q13547). The data set is described as follows: Inhibition of HDAC1 (unknown origin) using Ac-Arg-Gly-Lys(Ac) as substrate by fluorogenic assay.
Sequence of Histone deacetylase 1 (Q13547 whole entry): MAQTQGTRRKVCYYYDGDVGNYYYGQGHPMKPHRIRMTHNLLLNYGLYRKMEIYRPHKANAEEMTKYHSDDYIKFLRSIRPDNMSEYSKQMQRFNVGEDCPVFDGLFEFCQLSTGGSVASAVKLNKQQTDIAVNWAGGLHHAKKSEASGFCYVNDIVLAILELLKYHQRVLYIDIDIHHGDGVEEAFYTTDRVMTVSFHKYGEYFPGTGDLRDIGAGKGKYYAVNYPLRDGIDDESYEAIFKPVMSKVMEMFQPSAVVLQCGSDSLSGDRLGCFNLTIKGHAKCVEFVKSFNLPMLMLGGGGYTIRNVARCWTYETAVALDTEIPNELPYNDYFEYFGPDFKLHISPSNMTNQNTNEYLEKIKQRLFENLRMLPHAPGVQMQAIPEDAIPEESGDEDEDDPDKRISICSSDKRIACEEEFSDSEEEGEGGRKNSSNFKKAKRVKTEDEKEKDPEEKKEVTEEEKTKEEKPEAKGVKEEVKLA
A further data set concerns the target Histone deacetylase 2 (Homo sapiens, UniProt Q92769). The data set can be described thus: Inhibition of HDAC2 (unknown origin) using Ac-Arg-Gly-Lys(Ac) as substrate by fluorogenic assay.
For data set [7], the target named is Muscarinic acetylcholine receptor M1 (Homo sapiens) (UniProt P11229). The data set can be described thus: Displacement of [3H]pirenzapine from human recombinant M1 receptor at 10 uM incubated for 1 hr by radiometric scintillation counting analysis. Put shortly: as §1
Sequence of Muscarinic acetylcholine receptor M1 (Homo sapiens) (P11229 whole entry): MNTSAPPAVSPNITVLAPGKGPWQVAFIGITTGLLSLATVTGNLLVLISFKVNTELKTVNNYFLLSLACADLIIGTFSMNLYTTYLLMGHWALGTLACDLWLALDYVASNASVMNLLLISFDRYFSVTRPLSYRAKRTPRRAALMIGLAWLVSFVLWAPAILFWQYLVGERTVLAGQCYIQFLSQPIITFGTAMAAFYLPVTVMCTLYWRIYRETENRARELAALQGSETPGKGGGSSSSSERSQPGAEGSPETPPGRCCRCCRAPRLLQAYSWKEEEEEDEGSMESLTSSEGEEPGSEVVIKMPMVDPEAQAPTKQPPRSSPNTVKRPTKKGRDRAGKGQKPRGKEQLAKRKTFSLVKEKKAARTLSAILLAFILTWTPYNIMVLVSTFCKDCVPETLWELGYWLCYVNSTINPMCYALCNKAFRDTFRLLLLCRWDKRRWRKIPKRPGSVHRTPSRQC
A short description of data set [8]: Time during which drug concentration exceeds the IC50 for inhibition of human Class 2A HDAC in C57BL/6J mouse brain at 100 mg/kg, po administered via gavage by LC-MS/MS analysis. The data set is classed as organism-based. Particulars: in vivo. Put shortly: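 Single oral gavage doses of 10, 30 or 100 mg/kg were given to C57/BL6 mice. Brain and blood were sampled from 0.25 to 12 h and compound measured by LC-MS/MS. The time that total brain exposure stayed above the class IIa cellular IC50 was then estimated.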

Data set [9] can be described thus: Kinetic solubility of the compound. Format: physicochemical. Particulars: read-out: Kinetic_solubility.
A short description of data set [10]: Toxicity in CBAxC57BL/6J mouse assessed as effect on locomotor activity at 10 to 100 mg/kg, po bid for 14.5 days. As to conditions: in vivo, 348 h, dose 10-100 mg/kg, time 14.5 day. The data set is classed as organism-based. In short, it runs like this: as §2
Data set [11] is described as follows: Toxicity in CBAxC57BL/6J mouse assessed as effect on head tremor at 10 to 100 mg/kg, po bid for 14.5 days. The data set is classed as organism-based. Particulars: in vivo, 348 h, dose 10-100 mg/kg, time 14.5 day. Put shortly:
as §2

The nature of data set [12]: Unbound fraction in mouse brain. The data set is classed as ADME, tissue-based. Put shortly: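 Unbound fraction measured in mouse brain homogenate.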
The nature of data set [13]: Toxicity in CBAxC57BL/6J mouse assessed as effect on retropulsion at 10 to 100 mg/kg, po bid for 14.5 days. The data set is classed as organism-based. As to conditions: in vivo, 348 h, dose 10-100 mg/kg, time 14.5 day. Put shortly: as §2
Data set [14] has as its target T1, Histone deacetylase 4. The data set can be described thus: Inhibition of HDAC4 (unknown origin) using Boc Lys(TFA) as substrate by fluorogenic assay. In short, it runs like this: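 Biochemical HDAC isoform assay with the artificial fluorogenic substrate Boc-Lys-(TFA)-AMC, which is specific to class IIa enzymes and HDAC8. IC50 taken as the geometric mean of three experiments.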

Data set [15] concerns the target Histone deacetylase 3/Nuclear receptor corepressor 1 (HDAC3/NCoR1) (Homo sapiens). The data set is described as follows: Inhibition of HDAC3/NCOR1 (unknown origin) using Boc-Lys(Ac) as substrate by fluorogenic assay.
Data set [16] can be described thus: In vivo inhibition of Class 2B HDAC in C57BL/6J mouse brain assessed as increase in tubulin acetylation administered orally via gavage measured after 2 hrs by western blot analysis. Format: organism-based. As to conditions: po, dose 10-100 mg/kg. Put shortly: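 Brain samples were taken 2 h after single oral gavage doses (10, 30, 100 mg/kg). Western blots probed H3, H4 and tubulin acetylation, each normalized to its own total-protein band. Comparison was against samples taken 5 min after a 10 mg/kg dose.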

A short description of data set [17]: Tmax in C57BL/6J mouse blood at 11.5 mg/kg, po administered via gavage by LC-MS/MS analysis. The data set is classed as ADME, organism-based.
A short description of data set [18]: In vivo inhibition of Class 1 HDAC in CBAxC57BL/6J mouse brain assessed as increase in histone H4 acetylation at 30 to 100 mg/kg, po bid for 14.5 days by western blot analysis. Particulars: 348 h, dose 30-100 mg/kg, time 14.5 day. The data set is classed as organism-based. Put shortly: as §3
Data set [19] is described as follows: Toxicity in CBAxC57BL/6J mouse assessed as effect on struggle by tail at 10 to 100 mg/kg, po bid for 14.5 days. The data set is classed as organism-based. Particulars: in vivo, 348 h, dose 10-100 mg/kg, time 14.5 day. Put shortly: as §2

Sequence of Histone deacetylase 2 (Q92769 whole entry): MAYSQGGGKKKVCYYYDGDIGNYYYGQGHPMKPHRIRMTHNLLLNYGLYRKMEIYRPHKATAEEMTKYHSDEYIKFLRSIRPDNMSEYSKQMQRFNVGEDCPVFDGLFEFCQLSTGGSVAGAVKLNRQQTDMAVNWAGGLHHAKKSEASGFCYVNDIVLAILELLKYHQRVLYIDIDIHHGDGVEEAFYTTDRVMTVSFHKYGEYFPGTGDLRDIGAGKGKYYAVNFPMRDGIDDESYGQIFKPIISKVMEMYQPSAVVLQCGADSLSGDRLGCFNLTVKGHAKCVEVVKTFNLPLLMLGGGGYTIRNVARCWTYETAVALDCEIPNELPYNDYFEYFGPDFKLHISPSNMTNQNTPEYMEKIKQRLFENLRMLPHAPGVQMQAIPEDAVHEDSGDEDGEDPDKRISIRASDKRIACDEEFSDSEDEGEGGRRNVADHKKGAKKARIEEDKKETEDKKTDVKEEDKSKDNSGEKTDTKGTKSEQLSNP

Regarding `C[C@H](CN1CCC[C@@H]1C)NC(=O)c1ccc(-c2noc(C(F)(F)F)n2)cc1`, the inhibition in the data set listed under Homo sapiens was over 50%; at Histone deacetylase 4 [2], over 80%; in data set [7] it was over 80%. In addition, the Kd in [1] was over 5 µM. Also, the Activity result in data set [3] is “Non-Toxic”; in [4], “Non-Toxic”; in data set [6], “Toxic”; in data set [10], “Non-Toxic”; in [11] it was “Non-Toxic”; in data set [13], “Non-Toxic”. Moreover, the Activity result in [16] is “Toxic”; in [18] it was “Toxic”; in data set [19] it was “Non-Toxic”. Further, the IC50 in data set [5] was 9.9 µM; at Histone deacetylase 1, 17 µM; at Histone deacetylase 2, 27 µM; on Histone deacetylase 4 [14] it was 0.01 µM; in data set [15], 10 µM. Also, in [8], the “T>IC50” value is 14 h. In data set [9], the solubility kinetic turned out to be 166 µM (≈ 63.5 µg/mL). Besides, the fraction unbound in data set [12] stood at 0.17. Moreover, in [17], the Tmax turned out to be 30 min.
